Assay results of several laboratories.
Each line is one published result; the experiments were not run side by side.
Target: Cannabinoid receptor 1 (CNR1, Homo sapiens, UniProt P21554)

Compound	test	system	setting	endpoint	result
CN(CCN1CCC(OC(=O)Nc2ccccc2-c2ccccc2)CC1)C(=O)c1ccc(CN2CCC(C(N)=O)CC2)cc1	ligand displacement, radioligand	–	1 µM	inhibition	-3%
CC(C)N1CCC[C@H]1CNC(=O)c1cn(C2CCCC2)c(=O)c2c1c1ccccc1n2C	ligand displacement, radioligand	–	10 µM	inhibition	48%
c1ccc(C(NCCNC(c2ccccc2)c2ccccc2)c2ccccc2)cc1	cell-free assay	–	10 µM	inhibition	102%
CCOC(=O)C(CC)(CCCSCCOCCOCCNc1ccc([N+](=O)[O-])c2nonc12)NC(=O)c1ccc(C2CC2)c(Cc2ccc(F)cc2)n1 (racemic)	cAMP, agonist	–	–	Emax	126%
COc1ccc(S(=O)(=O)N2CCCCC2)cc1C	ligand displacement, radioligand	–	10 µM	inhibition	< 30%
CCN(CC)CCCC[C@H](NC(=O)[C@H](CC(C)C)NC(=O)[C@H](C)NC(=O)[C@H](Cc1ccccc1)NC(=O)c1ccc(C(C)(C)C)cc1)C(=O)N[C@@H](CO)C(=O)OC	ligand displacement, radioligand	–	10 µM	remaining binding	113%
O=C1N=C(N2CCCCN2)S/C1=C\c1ccc(F)cc1O	ligand displacement, radioligand	–	10 µM	inhibition	< 10%
N#Cc1c(Oc2cccc(OS(=O)(=O)CCCC(F)(F)F)c2)cccc1C(F)(F)F	calcium signal, agonist, fluorescence	CHO	–	Emax	39%
COCc1c(-c2cc3cc(C)cc(OC)c3s2)c2c(N)ncnn2c1CN1CCNC(=O)C1	ligand displacement, radioligand	–	10 µM	inhibition	26%
CC(C)C(NC(=O)c1nn(Cc2ccc(F)cc2)c2ccccc12)C(N)=O (centres unmarked)	calcium signal, agonist, fluorescence	–	–	Emax	120%
Clc1ccc2c(C3CCN(CCc4c[nH]c5ccccc45)CC3)c[nH]c2c1	ligand displacement, radioligand	–	10 µM	inhibition	-27%
